By IC50 is commonly meant the concentration at which inhibition is half-maximal. Read a low IC50 as greater potency in that assay.

Each structure is given as a SMILES string. Some results are limits rather than exact numbers.

Assay [1] can be described thus: Cytotoxicity against human L02 cells by after 48 hrs by MTT assay. The class given is cell-based. The settings on record: L02, 48 h. In outline: (§1)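 MTT assay; cell lines obtained from Shanghai Institute of Biological Sciences, CAS. Compounds in DMSO stock (10 g/L), diluted in medium just before use. Cells seeded at 8000/well; compound added 24 h later, in duplicate. After 48 h at 37 °C, 5% CO₂, MTT (5 mg/mL in PBS) added for 4 h. Formazan dissolved in DMSO; absorbance read at 570 nm. IC50 taken as the concentration giving 50% growth inhibition.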

Assay [2] has as its system A549. Nature of the assay: Cytotoxicity against human A549 cells by after 48 hrs by MTT assay. The class given is functional, cell-based. The settings on record: A549, 48 h. Summed up:
as §1

For another assay, the system named is HeLa. Nature of the assay: Cytotoxicity against human HeLa cells by after 48 hrs by MTT assay. The class given is functional, cell-based. In outline: as §1
On the technique in general: Tetrazolium dyes change colour on reduction, which living cells bring about.

The nature of assay [3]: Cytotoxicity against human QGY7701 cells by after 48 hrs by MTT assay. The class given is functional, cell-based. The settings on record: QGY7701, 48 h. Summed up: as §1
The subject of another assay is SW480. Nature of the assay: Cytotoxicity against human SW480 cells by after 48 hrs by MTT assay. The class given is functional, cell-based. Particulars: SW480, 48 h. Summed up: as §1
The subject of a further assay is SGC-7901. Nature of the assay: Cytotoxicity against human SGC7901 cells by after 48 hrs by MTT assay. The class given is functional, cell-based. Particulars: SGC-7901, 48 h. In outline: as §1
A further assay relates to MDA-MB-231. Nature of the assay: Cytotoxicity against human MDA-MB-231 cells by after 48 hrs by MTT assay. The settings on record: MDA-MB-231, 48 h. The class given is functional, cell-based. In outline:
as §1

Assay [4] relates to A549. Nature of the assay: Induction of apoptosis in human A549 cells assessed as viable cells at 1 uM after 48 hrs by annexinV/propidium iodide staining-based flow cytometric analysis ( Rvb = 95.96%). The class given is functional. Particulars: A549, 48 h, read-out: Activity. (In general: A flow cytometer gives signals particle by particle.)
For assay [5], the system named is A549. Nature of the assay: Induction of apoptosis in human A549 cells assessed as early apoptotic cells at 1 uM after 48 hrs by annexinV/propidium iodide staining-based flow cytometric analysis ( Rvb = 0.15%). The class given is functional.
Assay [6] has as its system A549. Nature of the assay: Induction of apoptosis in human A549 cells assessed as late apoptotic cells at 1 uM after 48 hrs by annexinV/propidium iodide staining-based flow cytometric analysis (reference value: 0.16%). The class given is functional.
Assay [7] deals with A549. Nature of the assay: Induction of apoptosis in human A549 cells assessed as viable cells at 2 uM after 48 hrs by annexinV/propidium iodide staining-based flow cytometric analysis ( Rvb = 95.96%). The class given is functional. The settings on record: A549, 48 h, read-out: Activity.
Assay [8] deals with A549. Nature of the assay: Induction of apoptosis in human A549 cells assessed as early apoptotic cells at 2 uM after 48 hrs by annexinV/propidium iodide staining-based flow cytometric analysis ( Rvb = 0.15%). The class given is functional.
For assay [9], the system named is A549. Nature of the assay: Induction of apoptosis in human A549 cells assessed as late apoptotic cells at 2 uM after 48 hrs by annexinV/propidium iodide staining-based flow cytometric analysis (reference value: 0.16%). The class given is functional.
Assay [10] relates to A549. Nature of the assay: Induction of apoptosis in human A549 cells assessed as viable cells at 4 uM after 48 hrs by annexinV/propidium iodide staining-based flow cytometric analysis ( Rvb = 95.96%). The class given is functional. The settings on record: A549, 48 h, read-out: Activity.
The test system of assay [11] is A549. Nature of the assay: Induction of apoptosis in human A549 cells assessed as early apoptotic cells at 4 uM after 48 hrs by annexinV/propidium iodide staining-based flow cytometric analysis ( Rvb = 0.15%). The class given is functional.
For assay [12], the system named is A549. Nature of the assay: Induction of apoptosis in human A549 cells assessed as late apoptotic cells at 4 uM after 48 hrs by annexinV/propidium iodide staining-based flow cytometric analysis (reference value: 0.16%). The class given is functional.
Assay [13] relates to A549. Nature of the assay: Induction of apoptosis in human A549 cells assessed as viable cells at 8 uM after 48 hrs by annexinV/propidium iodide staining-based flow cytometric analysis ( Rvb = 95.96%). The class given is functional. Particulars: A549, 48 h, read-out: Activity.
In assay [14] the test system is A549. Nature of the assay: Induction of apoptosis in human A549 cells assessed as early apoptotic cells at 8 uM after 48 hrs by annexinV/propidium iodide staining-based flow cytometric analysis ( Rvb = 0.15%). The class given is functional.
The subject of assay [15] is A549. Nature of the assay: Induction of apoptosis in human A549 cells assessed as late apoptotic cells at 8 uM after 48 hrs by annexinV/propidium iodide staining-based flow cytometric analysis (reference value: 0.16%). The class given is functional.
Assay [16] relates to A549. Nature of the assay: Induction of apoptosis in human A549 cells assessed as necrotic cells at 2 uM after 48 hrs by annexinV/propidium iodide staining-based flow cytometric analysis (reference value: 3.72%). Particulars: A549, 48 h.
Assay [17] deals with A549. Nature of the assay: Induction of apoptosis in human A549 cells assessed as necrotic cells at 4 uM after 48 hrs by annexinV/propidium iodide staining-based flow cytometric analysis (reference value: 3.72%). Particulars: A549, 48 h.
Assay [18] deals with A549. Nature of the assay: Induction of apoptosis in human A549 cells assessed as necrotic cells at 8 uM after 48 hrs by annexinV/propidium iodide staining-based flow cytometric analysis (reference value: 3.72%). Particulars: A549, 48 h.
For assay [19], the system named is A549. Nature of the assay: Induction of apoptosis in human A549 cells after 48 hrs by annexinV/propidium iodide staining-based flow cytometric analysis. The class given is functional, cell-based.

In the case of `C/C(=C\COc1ccc2ccc(=O)oc2c1)C1=CC(=O)C(C)(C)O1` [GEIPARVARIN], the IC50 in [1] is more than 300 µM; in the assay on A549 [2], 18 µM; in the assay with HeLa, 9.09 µM; in assay [3], 17.7 µM; in the assay with SW480, 20.3 µM; with SGC-7901, 7.59 µM. The molecule also had a 50% inhibitory concentration (IC50) in the assay on MDA-MB-231 of 9.88 µM. The viability at 1 µM in the assay with A549 [4] stood at 90.7%. For the same molecule, the Activity is on record as 6.19% with A549 [5]; 1.32% in the assay with A549 [6]; 11.51% in the assay on A549 [8]; 5.25% in the assay on A549 [9]; 18.87% in the assay with A549 [11]; 4.27% in the assay on A549 [12]. The figures for the Activity in the assay with A549 [14] and in the assay on A549 [15] were 25.25% and 3.56%, respectively. Moreover, the viability at 2 µM in the assay on A549 [7] was 77%. The viability at 4 µM in the assay with A549 [10] was 71.7%. Besides, the viability at 8 µM in the assay with A549 [13] was 65.3%. For the same molecule, the necrotic cells at 2 µM in the assay with A549 [16] was determined as 4.26%. Moreover, in the assay with A549 [17], the necrotic cells at 4 µM is 5.13%. In addition, the necrotic cells at 8 µM in the assay with A549 [18] stood at 5.87%.
For `O=c1ccoc2cc(OCc3cn(Cc4ccc(Cl)cc4Cl)nn3)ccc12`, the IC50 was more than 300 µM in [1]; 5.26 µM in the assay on A549 [2]; 80.6 µM in the assay with HeLa; 13.3 µM in assay [3]; more than 100 µM in the assay with SW480; more than 100 µM with SGC-7901. This molecule had an IC50 with MDA-MB-231 of more than 100 µM. Further, the viability at 1 µM with A549 [4] was determined as 88.4%. Moreover, the Activity is 7.13% in the assay on A549 [5]; 2.31% with A549 [6]; 17.62% in the assay with A549 [8]; 3.56% in the assay on A549 [9]; 28.45% in the assay on A549 [11]; 3.55% with A549 [12]. Also, the Activity in the assay with A549 [14] was 29.73%; with A549 [15], 3.33%; in the assay with A549 [19], “Dose-dependent effect”. For the same molecule, in the assay on A549 [7], the viability at 2 µM was 76.4%. Besides, the viability at 4 µM in the assay on A549 [10] turned out to be 65.8%. Also, the viability at 8 µM in the assay with A549 [13] amounted to 65.3%. The necrotic cells at 2 µM with A549 [16] turned out to be 2.42%. Also, in the assay on A549 [17], the necrotic cells at 4 µM turned out to be 2.19%. The necrotic cells at 8 µM in the assay with A549 [18] was 1.64%.

(Values after ChEMBL document CHEMBL2034938, “Convenient synthesis of novel geiparvarin analogs with potential anti-cancer activity via click chemistry” (Eur J Med Chem, 2012).)
